pIC50: −log10 of the molar value. Blank lines part the entries; values can stand above or below the compound they belong to.
Legend:
[1] = Cytotoxicity against human PA1 cells after 48 hrs by Hoechst 33342 assay; assay type: cell-based; conditions: pa-1, 48 h
Method in brief: (§1)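 Adherent lines in Glutamax MEM with Earle's salts, FCS, vitamins, pyruvate, NEAA, glutamine, gentamycin. Seeded 5 × 10³ cells/well, adhered 16 h, then 48 h continuous exposure in 0.5% DMSO (solvent control). After resazurin read, cells PBS-rinsed and stored at −80 °C. Then thawed and given 30 µg/mL Hoechst 33342 in Tris pH 7.4/EDTA/NaCl buffer, 1 h at 37 °C, fluorescence 360/460 nm (DNA ∝ biomass). Two independent assays in triplicate, mean ± SD.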

CEM-VLB [2] = assay: Antiproliferative activity against vinblastine-resistant CEM/VLB100 after 72 hrs in presence of 2 uM laxaphycin A; assay type: functional, cell-based; conditions: Homo sapiens
Method in brief: (§2)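 Leukemic lymphoblasts (parent CCRF-CEM, Pgp-overexpressing CEM/VLB100, topo II-altered CEM/VM-1) grown in RPMI 1640 with 10% FCS and antibiotics, 37 °C, 5% CO2. Serial dilutions in medium added to 2 × 10⁵ cells/mL for 3 days, medium not renewed. Survivors counted on a Coulter counter. Triplicate, averaged.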

[3] = Cytotoxicity against vinblastine-resistant CEM/VLB100 cells after 72 hrs; assay type: cell-based; conditions: Homo sapiens, CEM/VLB100, 72 h; method in brief: as §2
DLD-1 [4] = assay: Increase in cytotoxicity in human DLD1 cells at 2 uM after 48 hrs in presence of 2 uM laxaphycin A by RRT assay; assay type: cell-based; conditions: dld-1, 48 h
Method in brief: (§3)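 Adherent lines in supplemented Glutamax MEM, 37 °C, 5% CO2. Seeded 5 × 10³ cells/well, adhered 16 h, then treated 48 h continuously, alone or in combination, in 0.5% DMSO (solvent control). Resazurin 25 µg/mL in MEM added, 1 h at 37 °C, fluorescence 530/590 nm. Survival = % of control after blank subtraction; IC50 from concentration–survival curve. Two independent assays in triplicate.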

CCRF-CEM [5] = assay: Interaction index, ratio of IC50 for CCRF-CEM cells in presence of 1 uM laxaphycin A/IC50 for CCRF-CEM cells; assay type: functional, Homo sapiens
CEM-VLB [6] = assay: Antiproliferative activity against vinblastine-resistant CEM/VLB100 after 72 hrs in presence of 0.4 uM laxaphycin A; assay type: functional, cell-based; conditions: Homo sapiens; method in brief: as §2
[7] = Cytotoxicity against human fibroblasts after 48 hrs by RRT; assay type: cell-based; conditions: fibroblast; method in brief: as §3
DLD-1 [8] = assay: Survival of human DLD1 cells at 2 uM after 48 hrs by RRT assay; assay type: functional
Method in brief: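 Adherent cells cultured in Glutamax Eagle's MEM with Earle's salts, fetal calf serum, vitamins, pyruvate, nonessential amino acids, glutamine and gentamycin at 37 °C, 5% CO2. Seeded 5 × 10³ cells/well, 16 h adhesion, then 48 h continuous exposure in 0.5% DMSO, alone or combined. Resazurin (25 µg/mL in MEM) added for 1 h at 37 °C, fluorescence 530/590 nm; survival as percentage of solvent controls after blank subtraction; two independent experiments in triplicate, averaged.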

CEM-VLB [9] = assay: Interaction index, ratio of IC50 for CEM/VLB100 cells in presence of 1 uM laxaphycin A/IC50 for CEM/VLB100 cells; assay type: functional, Homo sapiens
CCRF-CEM [10] = assay: Antiproliferative activity against drug-sensitive CCRF-CEM cells after 72 hrs in presence of 1 uM laxaphycin A; assay type: functional, cell-based; conditions: Homo sapiens; method in brief: as §2
CEM-VLB [11] = assay: Antiproliferative activity against vinblastine-resistant CEM/VLB100 after 72 hrs in presence of 1 uM laxaphycin A; assay type: functional, cell-based; conditions: Homo sapiens; method in brief: as §2
CCRF-CEM [12] = assay: Cytotoxicity against drug-sensitive CCRF-CEM cells after 72 hrs; assay type: cell-based; conditions: Homo sapiens; method in brief: as §2
L929 [13] = assay: Cytotoxicity against mouse L929 cells after 48 hrs by RRT; assay type: cell-based; conditions: l929, 48 h; method in brief: as §3
CEM-VM1 [14] = assay: Antiproliferative activity against teniposide-resistant CEM/VM1 after 72 hrs in presence of 1 uM laxaphycin A; assay type: functional, cell-based; conditions: Homo sapiens, CEM-VM1, 72 h; method in brief: as §2
CCRF-CEM [15] = assay: Antiproliferative activity against drug-sensitive CCRF-CEM cells after 72 hrs in presence of 2 uM laxaphycin A; assay type: functional, cell-based; conditions: Homo sapiens; method in brief: as §2
CEM-VM1 [16] = assay: Interaction index, ratio of IC50 for CEM/VM1 cells in presence of 0.4 uM laxaphycin A/IC50 for CEM/VM1 cells; assay type: functional, Homo sapiens
DLD-1 [17] = assay: Cytotoxicity against human DLD1cells after 48 hrs by RRT; assay type: cell-based; conditions: dld-1, 48 h; method in brief: as §3
CEM-VLB [18] = assay: Antiproliferative activity against vinblastine-resistant CEM/VLB100 after 72 hrs in presence of 0.2 uM laxaphycin A; assay type: functional, cell-based; conditions: Homo sapiens; method in brief: as §2
CEM-VM1 [19] = assay: Interaction index, ratio of IC50 for CEM/VM1 cells in presence of 0.2 uM laxaphycin A/IC50 for CEM/VM1 cells; assay type: functional, Homo sapiens
L929 [20] = assay: Cytotoxicity against mouse L929 cells after 48 hrs by Hoechst 33342 assay; assay type: cell-based; conditions: l929, 48 h; method in brief: as §1
CEM-VLB [21] = assay: Interaction index, ratio of IC50 for CEM/VLB100 cells in presence of 2 uM laxaphycin A/IC50 for CEM/VLB100 cells; assay type: functional, Homo sapiens
DLD-1 [22] = assay: Cytotoxicity against human DLD1cells after 48 hrs by Hoechst 33342 assay; assay type: cell-based; conditions: dld-1, 48 h; method in brief: as §1
CEM-VM1 [23] = assay: Interaction index, ratio of IC50 for CEM/VM1 cells in presence of 2 uM laxaphycin A/IC50 for CEM/VM1 cells; assay type: functional, Homo sapiens
[24] = Cytotoxicity against teniposide-resistant CEM/VM1 cells after 72 hrs; assay type: cell-based; conditions: Homo sapiens, CEM-VM1, 72 h; method in brief: as §2
PC-3 [25] = assay: Cytotoxicity against human androgen-resistant PC3 cells after 48 hrs by RRT; assay type: cell-based; conditions: PC-3, 48 h; method in brief: as §3
CCRF-CEM [26] = assay: Ratio of IC50 for vinblastine-resistant CEM/VLB100 cells over IC50 for drug-sensitive CCRF-CEM cells; assay type: functional, Homo sapiens
CCRF-CEM [27] = assay: Interaction index, ratio of IC50 for CCRF-CEM cells in presence of 0.4 uM laxaphycin A/IC50 for CCRF-CEM cells; assay type: functional, Homo sapiens
[28] = Cytotoxicity against human […] cells after 48 hrs by RRT; assay type: cell-based; method in brief: as §3
CEM-VM1 [29] = assay: Antiproliferative activity against teniposide-resistant CEM/VM1 after 72 hrs in presence of 0.4 uM laxaphycin A; assay type: functional, cell-based; conditions: Homo sapiens, CEM-VM1, 72 h; method in brief: as §2
CEM-VLB [30] = assay: Interaction index, ratio of IC50 for CEM/VLB100 cells in presence of 0.4 uM laxaphycin A/IC50 for CEM/VLB100 cells; assay type: functional, Homo sapiens
CCRF-CEM [31] = assay: Antiproliferative activity against drug-sensitive CCRF-CEM cells after 72 hrs in presence of 0.4 uM laxaphycin A; assay type: functional, cell-based; conditions: Homo sapiens; method in brief: as §2
[32] = Cytotoxicity against human M4Beu cells after 48 hrs by RRT; assay type: cell-based; method in brief: as §3
[33] = Cytotoxicity against human fibroblasts after 48 hrs by Hoechst 33342 assay; assay type: cell-based; conditions: fibroblast; method in brief: as §1
[34] = Cytotoxicity against human PA1 cells after 48 hrs by RRT; assay type: cell-based; conditions: pa-1, 48 h; method in brief: as §3
CCRF-CEM [35] = assay: Interaction index, ratio of IC50 for CCRF-CEM cells in presence of 0.2 uM laxaphycin A/IC50 for CCRF-CEM cells; assay type: functional, Homo sapiens
PC-3 [36] = assay: Cytotoxicity against human androgen-resistant PC3 cells after 48 hrs by Hoechst 33342 assay; assay type: cell-based; conditions: PC-3, 48 h; method in brief: as §1
CCRF-CEM [37] = assay: Ratio of IC50 for teniposide-resistant CEM/VM1 cells over IC50 for drug-sensitive CCRF-CEM cells; assay type: functional, Homo sapiens
CCRF-CEM [38] = assay: Antiproliferative activity against drug-sensitive CCRF-CEM cells after 72 hrs in presence of 0.2 uM laxaphycin A; assay type: functional, cell-based; conditions: Homo sapiens; method in brief: as §2
CEM-VM1 [39] = assay: Antiproliferative activity against teniposide-resistant CEM/VM1 after 72 hrs in presence of 0.2 uM laxaphycin A; assay type: functional, cell-based; conditions: Homo sapiens, CEM-VM1, 72 h; method in brief: as §2
CEM-VM1 [40] = assay: Antiproliferative activity against teniposide-resistant CEM/VM1 after 72 hrs in presence of 2 uM laxaphycin A; assay type: functional, cell-based; conditions: Homo sapiens, CEM-VM1, 72 h; method in brief: as §2
[41] = Cytotoxicity against human M4Beu cells after 48 hrs by Hoechst 33342 assay; assay type: cell-based; method in brief: as §1
MCF7 [42] = assay: Cytotoxicity against human MCF7 cells after 48 hrs by RRT; assay type: cell-based; conditions: MCF7, 48 h; method in brief: as §3
CCRF-CEM [43] = assay: Interaction index, ratio of IC50 for CCRF-CEM cells in presence of 2 uM laxaphycin A/IC50 for CCRF-CEM cells; assay type: functional, Homo sapiens
MCF7 [44] = assay: Cytotoxicity against human MCF7 cells after 48 hrs by Hoechst 33342 assay; assay type: cell-based; conditions: MCF7, 48 h; method in brief: as §1
DLD-1 [45] = assay: Increase in cytotoxicity in human DLD1 cells at 2 uM after 48 hrs in presence of 1.5 uM laxaphycin A by RRT assay; assay type: cell-based; conditions: dld-1, 48 h; method in brief: as §3
CEM-VLB [46] = assay: Interaction index, ratio of IC50 for CEM/VLB100 cells in presence of 0.2 uM laxaphycin A/IC50 for CEM/VLB100 cells; assay type: functional, Homo sapiens
DLD-1 [47] = assay: Increase in cytotoxicity in human DLD1 cells at 2 uM after 48 hrs in presence of 1 uM laxaphycin A by RRT assay; assay type: cell-based; conditions: dld-1, 48 h; method in brief: as §3
[48] = Cytotoxicity against human […] cells after 48 hrs by Hoechst 33342 assay; assay type: cell-based; method in brief: as §1
CEM-VM1 [49] = assay: Interaction index, ratio of IC50 for CEM/VM1 cells in presence of 1 uM laxaphycin A/IC50 for CEM/VM1 cells; assay type: functional, Homo sapiens

pIC50 (CCRF-CEM [10]): 6.39
pIC50 (CCRF-CEM [15]): 6.46
pIC50 (CCRF-CEM [31]): 6.30
pIC50 (CCRF-CEM [38]): 6.21
SMILES: CCCCCCC[C@@H]1CC(=O)N[C@@H](C(C)C)C(=O)N[C@@H]([C@@H](O)C(C)C)C(=O)N[C@@H](C)C(=O)N[C@H]([C@@H](O)C(C)C)C(=O)N[C@@H](CCC(N)=O)C(=O)N(C)[C@@H]([C@@H](C)CC)C(=O)N[C@H]([C@@H](O)C(N)=O)C(=O)N[C@@H]([C@@H](C)O)C(=O)N2CCC[C@H]2C(=O)N[C@H](CC(C)C)C(=O)N[C@@H]([C@@H](C)O)C(=O)N1 [LAXAPHYCIN B]
Activity [1]: Dose-dependent effect
pIC50 (CEM-VLB [2]): 6.48
pIC50 [3]: 5.99
Activity (DLD-1 [4]): Active
Ratio IC50 (CCRF-CEM [5]): 0.41
pIC50 (CEM-VLB [6]): 6.24
Activity [7]: Dose-dependent effect
Activity (DLD-1 [8]): 90%
Ratio IC50 (CEM-VLB [9]): 0.35
pIC50 (CEM-VLB [11]): 6.44
pIC50 (CCRF-CEM [12]): 5.95
Activity (L929 [13]): Dose-dependent effect
pIC50 (CEM-VM1 [14]): 6.37
Ratio IC50 (CEM-VM1 [16]): 0.44
Activity (DLD-1 [17]): Dose-dependent effect
pIC50 (CEM-VLB [18]): 6.04
Ratio IC50 (CEM-VM1 [19]): 0.53
Activity (L929 [20]): Dose-dependent effect
Ratio IC50 (CEM-VLB [21]): 0.32
Activity (DLD-1 [22]): Dose-dependent effect
Ratio IC50 (CEM-VM1 [23]): 0.3
pIC50 [24]: 5.86
pIC50 (PC-3 [25]): 6.10
Ratio IC50 (CCRF-CEM [26]): 0.9
Ratio IC50 (CCRF-CEM [27]): 0.45
Activity [28]: Dose-dependent effect
pIC50 (CEM-VM1 [29]): 6.22
Ratio IC50 (CEM-VLB [30]): 0.56
pIC50 [32]: 6.40
Activity [33]: Dose-dependent effect
Activity [34]: Dose-dependent effect
Ratio IC50 (CCRF-CEM [35]): 0.56
pIC50 (PC-3 [36]): 6.24
Ratio IC50 (CCRF-CEM [37]): 1.2
pIC50 (CEM-VM1 [39]): 6.14
pIC50 (CEM-VM1 [40]): 6.39
pIC50 [41]: 6.52
pIC50 (MCF7 [42]): 6.00
Ratio IC50 (CCRF-CEM [43]): 0.32
pIC50 (MCF7 [44]): 6.30
Activity (DLD-1 [45]): Active
Ratio IC50 (CEM-VLB [46]): 0.9
Activity (DLD-1 [47]): Active
Activity [48]: Dose-dependent effect
Ratio IC50 (CEM-VM1 [49]): 0.32

SMILES: CC[C@]1(O)C[C@@H]2CN(CCc3c([nH]c4ccccc34)[C@@](C(=O)OC)(c3cc4c(cc3OC)N(C)[C@H]3[C@@](O)(C(=O)OC)[C@H](OC(C)=O)[C@]5(CC)C=CCN6CC[C@]43[C@@H]65)C2)C1 [VINBLASTINE]
pIC50 [3]: 6.45
pIC50 (CCRF-CEM [12]): 8.40
pIC50 [24]: 8.10
Ratio IC50 (CCRF-CEM [26]): 89
Ratio IC50 (CCRF-CEM [37]): 2
